Measured values pooled from the literature.
Each line is one published result; the experiments were not run side by side.
Target: Ephrin type-A receptor 6 (EPHA6, Homo sapiens, UniProt Q9UF33)
One construct used (Q9UF33 1-1036): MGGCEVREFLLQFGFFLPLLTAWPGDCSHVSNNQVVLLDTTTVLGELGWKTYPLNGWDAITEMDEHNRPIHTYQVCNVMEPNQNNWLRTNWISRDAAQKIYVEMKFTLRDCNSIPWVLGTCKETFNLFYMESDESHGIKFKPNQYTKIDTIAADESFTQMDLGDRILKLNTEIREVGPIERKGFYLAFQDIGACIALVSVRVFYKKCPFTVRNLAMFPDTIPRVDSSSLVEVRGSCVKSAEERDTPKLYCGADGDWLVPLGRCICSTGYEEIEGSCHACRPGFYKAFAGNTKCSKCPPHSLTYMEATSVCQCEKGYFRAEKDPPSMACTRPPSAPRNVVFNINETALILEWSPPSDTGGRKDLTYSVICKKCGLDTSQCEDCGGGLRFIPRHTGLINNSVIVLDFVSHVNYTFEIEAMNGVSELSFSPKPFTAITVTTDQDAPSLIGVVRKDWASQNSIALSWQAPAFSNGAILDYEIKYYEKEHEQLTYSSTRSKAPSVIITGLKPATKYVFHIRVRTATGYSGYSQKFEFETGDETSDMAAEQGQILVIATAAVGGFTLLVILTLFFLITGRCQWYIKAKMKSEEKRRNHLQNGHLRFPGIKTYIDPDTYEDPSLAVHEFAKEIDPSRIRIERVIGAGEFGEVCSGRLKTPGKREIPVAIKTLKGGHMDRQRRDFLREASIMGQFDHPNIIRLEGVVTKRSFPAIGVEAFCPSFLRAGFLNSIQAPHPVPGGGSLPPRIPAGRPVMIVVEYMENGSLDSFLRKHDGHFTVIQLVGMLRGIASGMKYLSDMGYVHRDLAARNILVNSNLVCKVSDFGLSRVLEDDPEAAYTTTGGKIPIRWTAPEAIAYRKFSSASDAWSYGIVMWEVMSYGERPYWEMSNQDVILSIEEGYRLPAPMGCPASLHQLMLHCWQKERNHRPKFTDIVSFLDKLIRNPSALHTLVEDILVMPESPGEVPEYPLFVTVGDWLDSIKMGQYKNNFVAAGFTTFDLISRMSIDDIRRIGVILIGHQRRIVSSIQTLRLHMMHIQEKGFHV

The remaining binding of `N#Cc1ccc(Nc2ccc3[nH]c(=O)[nH]c3c2)c(Cl)c1` is reported as 82% (cell-free assay; competition with immobilised ligand; 1 µM).
`CC(C)(C)c1nc2c(s1)c1nc(N)ncc1c1ccc(NS(=O)(=O)c3c(F)cccc3F)c(F)c12` gave a remaining activity of 99% (enzyme activity; inhibitor; radiometric; 1 µM).
`Oc1cccc(-c2nc(N3CCOCC3)c3oc4ncccc4c3n2)c1` gave a remaining signal of 79% (cell-free assay; 0.5 µM).
With `O=C(Nc1cnn(-c2csc(C(=O)NC3COC3)c2)c1)Nc1ccccc1Cl` the remaining activity was 99.5% (enzyme activity; inhibitor; 5 µM).
The remaining activity of `CC(C)(O)[C@H]1CC[C@H](Nc2ccc3ncc(-c4cccc(C(F)(F)F)c4)n3n2)CC1` is reported as 91.1% (enzyme activity; inhibitor; 1 µM).
`CS(=O)(=O)N1CCCC(NC(=O)[C@H](CCC2CCCCC2)NC(=O)c2ccc(CNC(=O)c3cnc4ccccn34)cc2)C1` (stereo partly shown) gave a remaining binding of 100% (cell-free assay; competition with immobilised ligand; 0.1 µM).
`CC(C)(C)c1nc(-c2cccc(NS(=O)(=O)c3c(F)cccc3F)c2F)c(-c2ccnc(N)n2)s1` gave a remaining activity of 72% (enzyme activity; inhibitor; radiometric; 1 µM).
`Cc1ccc(C(=O)Nc2ccc(CN3CCN(C)CC3)c(C(F)(F)F)c2)cc1C#Cc1cnc2cccnn12` gave a remaining signal of 45% (cell-free assay; 23.5 nM).
With `Nc1ncnc2occ(-c3ccc(NC(=O)Nc4cc(C(F)(F)F)ccc4F)cc3)c12` the remaining signal was 0% (cell-free assay; 20 µM).
For `CC/C(=N\NC(=O)NCc1cccc(O)c1)c1ccc(O)c(C)c1O`, the inhibition was 1.5% (enzyme activity; inhibitor; 0.1 µM).
The remaining binding of `CC(=O)Nc1c(C(C)=O)c(=O)n(C)c2nc(-c3ccc(Cl)cc3Cl)c(-c3ccc(Cl)cc3)cc12` is reported as 100% (cell-free assay; competition with immobilised ligand; 1 µM).
The remaining activity of `Cc1sc(C(=O)NC2COC2)cc1-n1cc(NC(=O)Nc2c(F)cccc2Cl)cn1` is reported as 80.2% (enzyme activity; inhibitor; 10 µM).
For `CNC(=O)c1cc(Oc2ccc(NC(=O)Nc3ccc(Cl)c(C(F)(F)F)c3)cc2)ccn1`, the remaining signal was 42% (cell-free assay; 0.5 µM).
